The text below walks through data of ChEMBL document CHEMBL2375256, “Functionalized indoleamines as potent, drug-like inhibitors of isoprenylcysteine carboxyl methyltransferase (Icmt)” (Eur J Med Chem, 2013).

A word on the solubility: it is how much of the substance goes into solution per volume. By IC50 is commonly meant the concentration that inhibits the measured activity by half. Usually half-life stands for the time in which the quantity being followed falls by half.

SMILES strings stand for the structures. ≈ marks a conversion by molar mass, not a printed value.

System in one data set: not listed separately
The data set can be described thus: Aqueous solubility of the compound at pH 7.4 after 24 hrs agitation. Type of data set: physicochemical.
Settings: not given
`CCCCCCCCn1cc(CN(CC)CC)c2cc(-c3cccc(C)c3)ccc21`: the solubility at 24 h turned out to be 1.1 µM (≈ 0.445 µg/mL). This counts as single-digit micromolar.

A further data set deals with MIA PaCa-2. In words: Antiproliferative activity against human MIAPaCa2 cells after 72 hrs by MTT assay. The class given is functional, cell-based. The following applies: MIA PaCa-2, 72 h. A general note: Tetrazolium assays rely on reduction of a dye to a coloured formazan, in cell work by metabolically active cells.
As to `CCCCCCCCn1cc(CN(CC)CC)c2cc(-c3cnc(N)nc3)ccc21`, the IC50 worked out at 1.6 µM.

Another data set has as its system MDA-MB-231. The data set can be described thus: Antiproliferative activity against human MDA-MB-231 cells after 72 hrs […]. Type of data set: functional, cell-based. The settings on record: MDA-MB-231, 72 h.
`CCCCCCCCn1cc(CN(CC)CC)c2cc(F)ccc21` registered an IC50 of 7.36 µM.

In the case of `CCCCCCCCn1cc(CN(CC)CC)c2cc(-c3cccc(C)c3)ccc21`, the IC50 is 5.14 µM.

`CCCCCCCCn1cc(CN(CC)CC)c2cc(-c3cccc(O)c3)ccc21` registered an IC50 of 18.1 µM.

Molecule `CCCCCCCCn1cc(CN(CC)CC)c2cc(-c3ccc(C#N)cc3)ccc21` had a concentration for half-maximal inhibition (IC50) of 10.8 µM.

`CCCCCCCCn1cc(CN(CC)CC)c2cc(-c3ccc(S(C)(=O)=O)cc3)ccc21` came in with a half-maximal inhibitory concentration (IC50) of 5.56 µM.

`CCCCCCCCn1cc(CN(CC)CC)c2cc(-c3ccc(S(=O)(=O)NC)cc3)ccc21` displayed a concentration for half-maximal inhibition (IC50) of 10.2 µM.

The molecule `CCCCCCCCn1cc(CN(CC)CC)c2cc(-c3cccnc3)ccc21` gave a 50% inhibitory concentration (IC50) of 5.5 µM.

Molecule `CCCCCCCCn1cc(CN(CC)CC)c2cc(-c3ccc(N(C)C)nc3)ccc21` returned a concentration for half-maximal inhibition (IC50) of 2.52 µM.

As to `CCCCCCCCn1cc(CN(CC)CC)c2cc(-c3ccncc3F)ccc21`, the concentration for half-maximal inhibition (IC50) is 5.14 µM.

Regarding `CCCCCCCCn1cc(CN(CC)CC)c2cc(-c3cncnc3)ccc21`, inhibition was half-maximal at 11.1 µM (IC50).

`CCCCCCCCn1cc(CN(CC)CC)c2cc(-c3cnc(C#N)nc3)ccc21` came in with a half-maximal inhibitory concentration (IC50) of 3.85 µM.

With `CCCCCCCCn1cc(CN(CC)CC)c2cc(-c3cnc(N)nc3)ccc21`, the IC50 was found to be 2.48 µM.

On to `CCCCCCCCn1cc(CN(CC)CC)c2c(F)cccc21`, for which the IC50 worked out at 7.5 µM.

With `CCCCCCCCn1cc(CN(CC)CC)c2ccc(F)cc21`, the midpoint of inhibition, the IC50, lay at 9.14 µM.

In turn, `CCCCCCCCn1cc(CN(CC)CC)c2cccc(F)c21` showed an IC50 of 8.87 µM.

Turning to `CCCCCCCCn1cc(CC(N)=O)c2cc(-c3cccc(C)c3)ccc21`, the IC50 was 22.1 µM.

System in a further data set: not listed separately
The data set can be described thus: Intrinsic clearance in rat liver microsomes at 3 uM. The class given is ADME, Microsome. The settings on record: read-out: CLH. The essentials: (§1)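 Compound at 3 µM was incubated with pooled male rat liver microsomes (0.3 mg protein/mL) in 0.1 M phosphate buffer pH 7.4 with 1 mM EDTA. The reaction was started with NADPH (1 mM final) at 37 °C and sampled at 0, 5, 15, 30 and 45 min.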
In general terms: Liver microsomes are vesicles of endoplasmic reticulum, rich in cytochrome P450 enzymes.
Turning to `CCCCCCCCn1cc(CN(CC)CC)c2cc(-c3cccc(C)c3)ccc21`, the microsomal CLint at 3 µM came to 85.8 µL/min/mg.

Consider `CCCCCCCCn1cc(CN(CC)CC)c2cc(-c3cnc(N)nc3)ccc21`, for which the microsomal CLint at 3 µM was 204 µL/min/mg.

With `CCCCCCCCn1cc(CC(N)=O)c2cc(-c3cccc(C)c3)ccc21`, the microsomal CLint at 3 µM worked out at 53.6 µL/min/mg.

For a further data set, the system named is HepG2. The data set can be described thus: Antiproliferative activity against human HepG2 cells after 72 hrs […]. The following applies: HepG2, 72 h. The class given is functional, cell-based.
`CCCCCCCCn1cc(CN(CC)CC)c2cc(-c3cccc(C)c3)ccc21` had an IC50 of 4.9 µM.

`CCCCCCCCn1cc(CN(CC)CC)c2cc(-c3cnc(N)nc3)ccc21` showed an IC50 of 1.65 µM.

`CCCCCCCCn1cc(CC(N)=O)c2cc(-c3cccc(C)c3)ccc21` came in with an IC50 of 19.3 µM.

System in another data set: not listed separately
The data set can be described thus: Half life in rat liver microsomes at 3 uM. Type of data set: ADME, Microsome.
Settings: not given
The essentials: as §1
`CCCCCCCCn1cc(CN(CC)CC)c2cc(-c3cccc(C)c3)ccc21` came in with a half-life at 3 µM of 26.9 min.

The molecule `CCCCCCCCn1cc(CN(CC)CC)c2cc(-c3cnc(N)nc3)ccc21` registered a half-life at 3 µM of 11.3 min. Compared with the last molecule, the half-life at 3 µM is about 2.4-fold lower.

In turn, `CCCCCCCCn1cc(CC(N)=O)c2cc(-c3cccc(C)c3)ccc21` registered a half-life at 3 µM of 44.8 min.

The next data set deals with IMR-90. In words: Antiproliferative activity against human IMR90 cells after 72 hrs […]. Type of data set: cell-based. The following applies: IMR-90, 72 h.
As to `CCCCCCCCn1cc(CN(CC)CC)c2cc(-c3cccc(C)c3)ccc21`, the IC50 is 5.26 µM.

Molecule `CCCCCCCCn1cc(CN(CC)CC)c2cc(-c3cccnc3)ccc21` registered a concentration for half-maximal inhibition (IC50) of 5.52 µM.

Consider `CCCCCCCCn1cc(CN(CC)CC)c2cc(-c3cncnc3)ccc21`, for which it took 9.84 µM to reach half-maximal inhibition (IC50).

The molecule `CCCCCCCCn1cc(CN(CC)CC)c2cc(-c3cnc(N)nc3)ccc21` had a half-inhibitory concentration (IC50) of 2.65 µM.

For the next data set, the system named is PC-3. In words: Antiproliferative activity against human PC3 cells after 72 hrs […]. The class given is functional, cell-based. The settings on record: PC-3, 72 h.
Take `CCCCCCCCn1cc(CN(CC)CC)c2cc(-c3cccc(C)c3)ccc21`: the IC50 stood at 6.31 µM.

As for `CCCCCCCCn1cc(CN(CC)CC)c2cc(-c3cccc(O)c3)ccc21`, the IC50 was 14.9 µM.

`CCCCCCCCn1cc(CN(CC)CC)c2cc(-c3ccc(C#N)cc3)ccc21`: the IC50 amounted to 6.11 µM.

For `CCCCCCCCn1cc(CN(CC)CC)c2cc(-c3ccc(S(C)(=O)=O)cc3)ccc21`, half-maximal inhibition (IC50) was put at 4.74 µM.

The molecule `CCCCCCCCn1cc(CN(CC)CC)c2cc(-c3cccnc3)ccc21` yielded an IC50 of 5.84 µM.

`CCCCCCCCn1cc(CN(CC)CC)c2cc(-c3ccc(N(C)C)nc3)ccc21` yielded a 50% inhibitory concentration (IC50) of 1.92 µM.

In turn, `CCCCCCCCn1cc(CN(CC)CC)c2cc(-c3ccncc3F)ccc21` gave an IC50 of 5.88 µM.

For the molecule `CCCCCCCCn1cc(CN(CC)CC)c2cc(-c3cncnc3)ccc21`, the midpoint of inhibition, the IC50, lay at 8.47 µM.

Molecule `CCCCCCCCn1cc(CN(CC)CC)c2cc(-c3cnc(C#N)nc3)ccc21` returned an IC50 of 5.74 µM.

As to `CCCCCCCCn1cc(CN(CC)CC)c2cc(-c3cnc(N)nc3)ccc21`, the IC50 amounted to 2.55 µM.

Turning to `CCCCCCCCn1cc(CC(N)=O)c2cc(-c3cccc(C)c3)ccc21`, half-maximal inhibition (IC50) was put at 21.3 µM.

In another data set the target is Protein-S-isoprenylcysteine O-methyltransferase (Homo sapiens, UniProt O60725). In words: Inhibition of recombinant Icmt (unknown origin) expressed in Sf9 cells assessed as transfer of methyl group from [3H]-S-adenosylmethionine to [3H]-biotin-S-farnesyl-L-cysteine after 30 mins.
Chain of Protein-S-isoprenylcysteine O-methyltransferase (O60725 whole entry): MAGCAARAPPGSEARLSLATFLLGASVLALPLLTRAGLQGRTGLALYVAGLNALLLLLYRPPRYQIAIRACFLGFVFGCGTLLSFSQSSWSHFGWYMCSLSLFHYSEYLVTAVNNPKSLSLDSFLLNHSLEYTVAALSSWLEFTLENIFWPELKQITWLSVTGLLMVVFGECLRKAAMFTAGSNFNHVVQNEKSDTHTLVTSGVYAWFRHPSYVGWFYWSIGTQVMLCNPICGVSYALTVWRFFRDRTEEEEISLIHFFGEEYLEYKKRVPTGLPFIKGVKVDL
Settings: not given
The essentials:
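Icmt membrane protein was diluted to 0.03 mg/mL in 70 mM HEPES, 100 mM NaCl, 5 mM MgCl2, 3 mM DTT, pH 7.5, and preincubated with inhibitor. The reaction was started with a mix of BFC, SAM and [3H]SAM and run 30 min at 37 °C. It was quenched with excess SAM, captured on streptavidin SPA beads overnight at ambient temperature, and counted. IC50 was taken from % activity versus log concentration, with two independent determinations.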
For `CCCCCCCCn1cc(CN(CC)CC)c2cc(F)ccc21`, the IC50 was determined as 4.42 µM.

Regarding `CCCCCCCCn1cc(CN(CC)CC)c2cc(-c3ccc(N(C)C)nc3)ccc21`, the IC50 turned out to be 1.63 µM.

In the case of `CCCCCCCCn1cc(CN(CC)CC)c2cc(-c3ccncc3F)ccc21`, the IC50 stood at 0.96 µM.

As for `CCCCCCCCn1cc(CN(CC)CC)c2ccc(F)cc21`, the IC50 is 2.22 µM.
